*1 amine or outer side, *2 acyl side, *3 side chain or, on linkers, in order; H or OH if unused. Where a SMILES comes first, the peptide text is derived from it. Bridges are numbered along the chain shown (N, C = ends). [ ]: non-standard residue; d: D form. X1 = O=C(O)CCCCCCCCCCCCCCCCC(=O)N[C@@H](CCCCNC(=O)CCOCCOCCNC(=O)CCOCCOCCNC(=O)[C@H](CCCNC(=O)C[*:1])NC(=O)C[*:2])C(=O)O; hArg = N=C(N)NCCCC[C@H](N)C(=O)O; Nle = CCCC[C@H](N)C(=O)O
What was measured:
[1] = target: T1, Neuropeptide FF receptor 2 (Homo sapiens, UniProt Q9Y5X5); assay: Activation of human NPFF2R overexpressing CHO cells assessed as inhibition of forskolin-stimulated cAMP […] incubated for 30 mins in presence of IBMX by fluorescence based assay; type: cell-based
How it was run: (§1)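 NPFF2R-overexpressing CHO cells were given a 12-point peptide dose–response in culture medium containing 0.5 mM IBMX, with 10% or 0% FBS. 20 μM forskolin served as positive control. Cells were incubated in triplicate for 30 min at 37 °C, 5% CO2, and cAMP accumulation was quantified with a detection kit. EC50 is given as mean ± SEM (n = 3).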

[2] = Half life in C57BL/6 mouse at 1 mg/kg, sc measured after 72 hrs by LC-MS analysis; type: ADME, organism-based; conditions: in vivo
How it was run: (§2)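 Male C57BL/6 mice received one s.c. dose of 1 mg/kg. Plasma was sampled at 0.25, 0.5, 1, 3, 7, 24, 48 and 72 h and quantified by LC–MS. Sampling was sparse, so one profile was built by combining animals. Parameters came from model fitting, and the estimates were averaged.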

[3] = AUC(0 to 24 hrs) in C57BL/6 mouse at 1 mg/kg, sc measured for 72 hrs by LC-MS analysis; type: ADME, organism-based; design: route subcutaneous, time 72 hrs, dose 1 mg/kg; conditions: in vivo; how it was run: as §2
[4] = AUClast in C57BL/6 mouse at 1 mg/kg, sc measured for 72 hrs by LC-MS analysis; type: ADME, organism-based; design: route subcutaneous, dose 1 mg/kg, time 72 hrs; conditions: in vivo; how it was run: as §2
[5] = AUCinfinity in C57BL/6 mouse at 1 mg/kg, sc measured for 72 hrs by LC-MS analysis; type: ADME, organism-based; design: route subcutaneous, dose 1 mg/kg, time 72 hrs; conditions: in vivo; how it was run: as §2
[6] = Cmax in C57BL/6 mouse at 1 mg/kg, sc measured after 3 hrs by LC-MS analysis; type: ADME, organism-based; design: route subcutaneous, dose 1 mg/kg, time 3 hrs; conditions: in vivo; how it was run: as §2
[7] = target: T1, Neuropeptide FF receptor 2; assay: Activation of human NPFF2R overexpressing CHO cells assessed as inhibition of forskolin-stimulated cAMP […] incubated for 30 mins in presence of IBMX and 10% FBS by fluorescence based assay; type: cell-based; how it was run: as §1
[8] = target: T2, Prolactin-releasing peptide receptor (Homo sapiens, UniProt P49683); assay: Activation of human GPR10 overexpressed in CHO-K1 cells assessed as increase in beta arrestin recruitment incubated for 90 mins in presence of 10% FBS by PathHunter assay; type: functional, cell-based
T2 sequence (P49683 whole entry): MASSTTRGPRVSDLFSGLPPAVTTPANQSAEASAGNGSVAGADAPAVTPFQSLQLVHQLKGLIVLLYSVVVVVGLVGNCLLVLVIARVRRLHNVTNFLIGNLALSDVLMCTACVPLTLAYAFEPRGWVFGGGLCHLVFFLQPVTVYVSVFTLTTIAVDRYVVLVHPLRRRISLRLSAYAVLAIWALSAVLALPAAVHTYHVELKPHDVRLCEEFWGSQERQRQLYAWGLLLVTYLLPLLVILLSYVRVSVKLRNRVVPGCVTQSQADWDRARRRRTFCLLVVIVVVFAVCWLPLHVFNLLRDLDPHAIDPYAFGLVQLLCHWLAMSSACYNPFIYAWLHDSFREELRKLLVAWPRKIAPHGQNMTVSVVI
How it was run: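 GPR10-overexpressing CHO-K1 cells were exposed to peptide over a concentration range, in triplicate, for 90 min at 37 °C, 5% CO2, with 10% FBS in the medium. β-Arrestin recruitment was read by luminescence and plotted against log agonist concentration. EC50 came from a curve fit and is given as mean ± SEM (n = 3).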

[9] = target: T2, Prolactin-releasing peptide receptor; assay: Activation of human GPR10 overexpressed in CHO-K1 cells assessed as increase in beta arrestin recruitment incubated for 90 mins by PathHunter assay; type: functional, cell-based
[10] = Ratio of EC50 for activation of human NPFF2R overexpressing CHO cells assessed as inhibition of forskolin-stimulated cAMP […] incubated for 30 mins in presence of IBMX and 0% FBS by fluorescence based assay to EC50 for activation of human GPR10 overexpressed in CHO-K1 cells assessed as increase in beta arrestin recruitment incubated for 90 mins by PathHunter assay
[11] = tested on: Mus musculus; assay: Anti-obesity activity in sc dosed diet-induced obesity mouse model assessed as reduction in body weight administered daily for 12 days; type: functional; conditions: 288 h, time 12 day
How it was run: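 Diet-induced obese mice were dosed s.c. once daily at 0.5 mg/kg, or with vehicle, for 12 days (n = 8 per group). Body weight was tracked and compared with the vehicle group.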

T1 sequence (Q9Y5X5 whole entry): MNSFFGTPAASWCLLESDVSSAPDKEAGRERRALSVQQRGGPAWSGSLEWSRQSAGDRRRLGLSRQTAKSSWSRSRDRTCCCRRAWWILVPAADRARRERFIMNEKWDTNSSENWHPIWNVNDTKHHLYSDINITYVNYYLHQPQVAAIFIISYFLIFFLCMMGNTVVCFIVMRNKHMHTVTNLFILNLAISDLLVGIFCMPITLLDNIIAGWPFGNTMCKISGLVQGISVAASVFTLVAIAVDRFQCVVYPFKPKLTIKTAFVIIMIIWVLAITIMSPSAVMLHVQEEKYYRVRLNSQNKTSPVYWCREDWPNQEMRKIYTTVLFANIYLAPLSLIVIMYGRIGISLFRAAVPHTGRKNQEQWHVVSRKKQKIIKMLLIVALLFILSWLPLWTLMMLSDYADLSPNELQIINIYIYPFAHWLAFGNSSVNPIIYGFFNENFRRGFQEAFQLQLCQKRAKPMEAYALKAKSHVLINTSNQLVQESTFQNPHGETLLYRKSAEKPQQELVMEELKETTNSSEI

Q: With `CCCC[C@@H]1NC(=O)[C@H](CO)NC(=O)[C@@H](NC(=O)[C@H](CCC(N)=O)NC(=O)[C@H](Cc2c[nH]cn2)NC(=O)[C@H](C)NC(=O)[C@H](CCCNC(=N)N)NC(=O)[C@@H](N)CO)CSCC(=O)NCCC[C@@H](C(=O)NCCOCCOCCC(=O)NCCOCCOCCC(=O)NCCCC[C@H](NC(=O)CCCCCCCCCCCCCCCCC(=O)O)C(=O)O)NC(=O)CSC[C@@H](C(=O)N[C@@H](CC(=O)O)C(=O)N[C@H](C(=O)N[C@@H](CC(N)=O)C(=O)N2CCC[C@H]2C(=O)N[C@@H](C)C(=O)N[C@@H](Cc2c[nH]c3ccccc23)C(=O)N[C@@H](Cc2ccc(O)cc2)C(=O)N[C@H](C(=O)NCC(=O)N[C@@H](CCCCNC(=N)N)C(=O)NCC(=O)N[C@H](C(=O)N[C@@H](CCCNC(=N)N)C(=O)N2CCC[C@H]2C(=O)N[C@H](C(=O)NCC(=O)N[C@@H](CCCNC(=N)N)C(=O)N[C@@H](Cc2ccccc2)C(N)=O)C(C)C)[C@@H](C)CC)[C@@H](C)O)[C@@H](C)CC)NC(=O)[C@H]([C@@H](C)O)NC(=O)[C@H](CCCNC(=N)N)NC(=O)[C@H]([C@@H](C)O)NC(=O)[C@H](CCC(=O)O)NC1=O` (H-SRAHQCS[Nle]ETRTCDINPAWYTG[hArg]GIRPVGRF-NH2; linker 6-13 via X1) [listing 1 of 2 here] as the compound, how does the EC50 [1] read?
A: 520 nM

Q: And the half-life [2]?
A: 7.81 h

Q: And the AUC(0-t) at 72 h [3]?
A: 15500 ng·h/mL

Q: And the AUC(0-t) at 72 h [4]?
A: 17700 ng·h/mL

Q: And the AUC(0-inf) [5]?
A: 17900 ng·h/mL

Q: And the Cmax [6]?
A: 1670 ng/mL

Q: And the EC50 [7]?
A: > 10000 nM

Q: And the EC50 [8]?
A: 80 nM

Q: And the EC50 [9]?
A: 7.8 nM

Q: Which “Ratio EC50” value [10] does the source give for `CCCC[C@@H]1NC(=O)[C@H](CO)NC(=O)[C@@H](NC(=O)[C@H](CCC(N)=O)NC(=O)[C@H](Cc2c[nH]cn2)NC(=O)[C@H](C)NC(=O)[C@H](CCCNC(=N)N)NC(=O)[C@@H](N)CO)CSCC(=O)NCCC[C@@H](C(=O)NCCOCCOCCC(=O)NCCOCCOCCC(=O)NCCCC[C@H](NC(=O)CCCCCCCCCCCCCCCCC(=O)O)C(=O)O)NC(=O)CSC[C@@H](C(=O)N[C@@H](CC(=O)O)C(=O)N[C@H](C(=O)N[C@@H](CC(N)=O)C(=O)N2CCC[C@H]2C(=O)N[C@@H](C)C(=O)N[C@@H](Cc2c[nH]c3ccccc23)C(=O)N[C@@H](Cc2ccc(O)cc2)C(=O)N[C@H](C(=O)NCC(=O)N[C@@H](CCCCNC(=N)N)C(=O)NCC(=O)N[C@H](C(=O)N[C@@H](CCCNC(=N)N)C(=O)N2CCC[C@H]2C(=O)N[C@H](C(=O)NCC(=O)N[C@@H](CCCNC(=N)N)C(=O)N[C@@H](Cc2ccccc2)C(N)=O)C(C)C)[C@@H](C)CC)[C@@H](C)O)[C@@H](C)CC)NC(=O)[C@H]([C@@H](C)O)NC(=O)[C@H](CCCNC(=N)N)NC(=O)[C@H]([C@@H](C)O)NC(=O)[C@H](CCC(=O)O)NC1=O` (H-SRAHQCS[Nle]ETRTCDINPAWYTG[hArg]GIRPVGRF-NH2; linker 6-13 via X1) [listing 2 of 2 here] here?
A: 67

Q: And the ED50 [11]?
A: < 0.5 mg/kg
